PHOSPHO1 block = inhibitors of human PHOSPHO1 phosphatase; inhibition, % at 13.3 µM; 1.1% of 290,000 active; Q8TCT1; AID 1565; recombinant PHOSPHO1, absorbance phosphatase assay; in the data active means inhibition above about 60%
Target sequence (Q8TCT1 whole entry, looked up): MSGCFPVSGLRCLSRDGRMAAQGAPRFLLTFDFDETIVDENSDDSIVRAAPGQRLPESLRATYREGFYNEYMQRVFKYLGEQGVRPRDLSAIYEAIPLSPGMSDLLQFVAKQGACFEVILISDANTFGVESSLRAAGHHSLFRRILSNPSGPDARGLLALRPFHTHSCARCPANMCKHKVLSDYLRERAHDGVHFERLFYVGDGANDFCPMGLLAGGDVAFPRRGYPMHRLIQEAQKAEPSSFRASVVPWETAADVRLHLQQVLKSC
EP2 mod = modulators of human EP2 prostaglandin E2 receptor | P43116 | EP2-expressing cells, cAMP HTRF FRET, PGE2 co-stimulation | induction, % at 25 µM | 0.83% of 260,000 active | AID 940;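 active means compounds whose cAMP rise, as percent of the full-agonist control response, exceeds 60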;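 further: rat C6 glioma line stably carrying human EP2 under a CMV promoter; the protocol text gives 20 µM as final concentration; 100% = response of wells given 1 µM PGE2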
Target sequence (P43116 whole entry, looked up): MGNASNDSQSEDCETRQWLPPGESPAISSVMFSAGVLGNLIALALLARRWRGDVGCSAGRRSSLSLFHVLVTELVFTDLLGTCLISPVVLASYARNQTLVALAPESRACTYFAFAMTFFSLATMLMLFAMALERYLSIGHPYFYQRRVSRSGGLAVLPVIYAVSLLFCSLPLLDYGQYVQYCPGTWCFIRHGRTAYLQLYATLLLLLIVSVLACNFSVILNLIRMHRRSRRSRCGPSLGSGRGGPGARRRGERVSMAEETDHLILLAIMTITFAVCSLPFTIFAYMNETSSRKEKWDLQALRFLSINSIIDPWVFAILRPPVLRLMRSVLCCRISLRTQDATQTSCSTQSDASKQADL
PfGluPho inh = PfG6PD (Plasmodium falciparum) enzyme inhibition | PfGluPho enzyme, NADPH resazurin-diaphorase fluorescence | inhibition, % at 20 µM | 0.78% of 350,000 active;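 active means inhibition reaching at least a set limit at 20 µM in the primary screen, cut at about 59% in these data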;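 further: 0% = DMSO wells with substrate and 100% = DMSO wells lacking glucose-6-phosphate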
HKDC1 inhibitor = inhibitors of human hexokinase HKDC1; recombinant HKDC1, G6PDH/diaphorase resazurin coupled fluorescence; Q2TB90; inhibition, % at 20 µM; 0.16% of 340,000 active; AID 493160;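 active means inhibition above about 35% when tested at 20 µM, limit read from the data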;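 further: plate controls were DMSO wells with enzyme for no effect and DMSO wells lacking enzyme for full effect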
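System: Recombinant HKDC1 hexokinase | Amount: HKDC1 at 5 µg/mL | Reagent: Glucose with 1 mM ATP | Doses: Single 20 µM dose | Incubation: Reaction time 90 min, room temperature, protected from light | Signal: Coupled resazurin fluorescence, excitation 525 nm, emission 613 nm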
Tb hexokinase = T. brucei hexokinase 1 inhibition. 0.11% of 220,000 active. inhibition, % at 10 µM. recombinant TbHK1, G6PDH-coupled NADH A340;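 active means inhibition of 50% or more in the single-dose primary screen; inactive means inhibition below 50%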
PGE2 EP2 inh = blocks the human prostaglandin E2 receptor EP2; C6 glioma cells expressing human EP2, cAMP TR-FRET; cells stimulated with saturating PGE2; inhibition, % at 25 µM; P43116; 0.52% of 260,000 active;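 active means percent inhibition above 40 after rounding to a whole number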;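 further: rat C6 glioma host cells with rolipram phosphodiesterase inhibitor present; the protocol text gives 20 µM as final concentration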
Starred values were filed as active, the others as inactive; x = no result shown. Sampled rows, rich in hits. Any-hit rate of the full collection: about 2.5%.

SMILES	PHOSPHO1 block	EP2 mod	PfGluPho inh	HKDC1 inhibitor	Tb hexokinase	PGE2 EP2 inh
Nc1ccc(-c2nn3cnnc3s2)cc1	x	-29	x	x	x	9
Cc1ccccc1NC(=O)CSc1nc2sc(C)c(C)c2c(=O)[nH]1	x	-5	x	x	x	30
O=C(Nc1ccc(Cl)c(Cl)c1)c1ccc(Cl)c(Cl)c1	16	-9	6	2	-22	7
O=C(O)CCCCCN1C(=O)C2CCCCC2C1=O (stereo not drawn)	2	10	-1	0	-4	6
CCc1ccc2[nH]c(=O)c(C(c3nnnn3CCOC)N3CCN(c4ccccc4)CC3)cc2c1 (stereo not drawn)	86*	8	5	1	-10	10
CCN(CC)C(=S)Sc1c(-c2ccccc2)c2cc(Cl)ccc2[nH]c1=O	88*	14	46	-24	-15	10
COc1cc(C2C(C#N)=C(N)Oc3n[nH]c(C)c32)cc(Br)c1OC (stereo not drawn)	x	-25	x	x	x	15
c1coc(-c2nc(-c3ccco3)c(-c3ccco3)nc2-c2ccco2)c1	68*	28	54	68*	-6	13
Cc1ccc(NC(=O)CSC2=C(C#N)C(c3ccc4c(c3)OCO4)C3=C(CCCC3=O)N2)c(C)c1 (stereo not drawn)	72*	-2	7	-1	-6	5
O=C1NC(=S)SC1=C1CCCC1	71*	11	-12	-7	-25	10
Cc1cc(C)c[n+](-c2nc([O-])sc2C=O)c1	96*	18	-7	-8	-22	10
Cc1nc(C(C)NC(=O)c2ccc(OC3CCN(Cc4ccccn4)CC3)cc2)c(C)s1 (stereo not drawn)	81*	x	22	-4	x	x
O=C(O)c1cc(-c2ccc3c(c2)OCO3)nc2ccc(Cl)cc12	18	x	28	-2	x	x
O=C(O)c1ccc(-c2nc(-c3ccc(Cl)cc3)cs2)cc1	-1	41	4	0	-19	5
c1ccc2cc(-c3cc(-c4cc(-c5ccc6ccccc6c5)on4)no3)ccc2c1	x	-28	x	x	x	45*
S=C(NCCN1CCOCC1)NC1CCCCC1	18	26	-27	-3	7	12
O=C1CCN(C(=O)c2cccs2)c2ccccc21	0	26	-3	-4	-15	9
CCOc1ccccc1N1CCN(Cc2cccc(OC)c2O)CC1	9	11	-2	14	-4	7
COc1ccc([C@@H](Nc2ncccn2)c2cc3c(cc2O)OCO3)cc1	x	12	x	x	x	53*
CCN=c1scc(-c2ccco2)n1/N=C/c1ccc(OC)c(O)c1	-7	14	30	-3	-26	7
O=C1c2ccccc2-c2ccc(N=[N+]([O-])c3ccc4c(c3)C(=O)c3ccccc3-4)cc21	x	0	x	x	x	51*
Nc1ncnc2c1ncn2[C@@H]1O[C@H](CO)[C@@H](O)[C@H]1O	4	30	-3	1	5	13
C=CCn1c(C)cc(C(=O)CSc2nnc3c(Cl)cc(Cl)cn23)c1C	62*	10	-2	4	-17	7
C(=N\n1cnnc1)/c1cccc(OCCOc2ccccc2)c1	-2	7	7	7	-2	10
CCCC(C)C(=O)Nc1nc(C)c(-c2csc(Nc3cc(OC)ccc3OC)n2)s1 (stereo not drawn)	77*	19	10	5	-16	0
SMILES	PHOSPHO1 block	EP2 mod	PfGluPho inh	HKDC1 inhibitor	Tb hexokinase	PGE2 EP2 inh
Cc1ccc(Cn2c(Sc3nc4ccccc4[nH]3)nc3c2c(=O)[nH]c(=O)n3C)cc1	x	-47	x	x	x	7
COC(=O)C(C)n1cnc2scc(-c3ccc(Cl)cc3)c2c1=O (stereo not drawn)	x	22	x	x	x	1
O=C1COc2ccc(C(=O)COC(=O)c3ccccc3F)cc2N1	x	x	1	-2	x	x
N#Cc1c2n(c3c(=S)nc[nH]c13)CCCCC2	96*	37	30	-2	-19	24
O=C(O)CCC(=O)Nc1ccc(C(=O)N2CCOCC2)cc1	x	10	x	x	x	8
Cc1ccc2c(c1)C1CN(C)CCC1N2C(=O)COc1ccc(N(C)C(=O)C(C)(C)C)cc1 (stereo not drawn)	23	-11	-6	2	-5	9
O=c1[nH]c(SCc2ccccc2)nc2[nH]ncc12	64*	-17	2	8	6	2
COc1ccc(NCc2nnc(SCc3ccc(Cl)cc3)n2-c2ccccc2)cc1	14	8	5	6	-2	8
CCOc1cc(C(=O)CSc2nnc(CNc3ccc(Cl)cc3)o2)ccc1NC(=O)CC	84*	-14	-19	-5	0	9
Cc1sc2nc(SCC(=O)NC(C)(C)C)[nH]c(=O)c2c1C	x	-7	x	x	x	9
Cc1cc(C)c2cc(C(c3nnnn3Cc3ccccc3)N3CCN(C)CC3)c(=O)[nH]c2c1 (stereo not drawn)	x	-39	x	x	x	8
O=C(NCc1ccco1)c1cccn2c(=O)c3cc4ccccc4cc3nc12	100*	-34	x	x	-9	x
Cc1ccsc1C1C=C(c2cccc(Br)c2)Nc2ncnn21 (stereo not drawn)	62*	-43	-3	-7	6	27
CCC(c1nnnn1C1CCCCC1)N(Cc1ccco1)Cc1cc2c(C)ccc(C)c2[nH]c1=O (stereo not drawn)	x	76*	x	x	x	13
CCCC(=O)Nc1nc(C)c(-c2csc(Nc3cc(OC)ccc3OC)n2)s1	89*	26	7	6	-9	14
CCC(c1nnnn1C(C)(C)C)N(CCc1ccccc1C)Cc1cc2cc(C)ccc2[nH]c1=O (stereo not drawn)	x	65*	x	x	x	16
C/C(=N\N(c1ccccc1)c1ccccc1)c1ccco1	1	62*	-9	-1	-5	3
Cc1ccc(NC(=S)NNC(=O)c2nn(C)c(C)c2Cl)cc1	8	5	-3	-3	-4	x
CCOC(=O)c1sc(NC(=O)CSc2n[nH]c(-c3ccccc3)n2)c(C#N)c1C	77*	-22	62*	-2	2	x
COC(=O)c1ccc(O)cc1	36	x	2	-3	x	x
Cc1cc(NC(=O)CSc2nnc(-c3ccco3)n2-c2ccccc2)no1	x	-9	x	x	x	6
Cn1c(-c2sc3ccccc3c2Cl)n[nH]c1=S	94*	1	-6	3	-3	14
O=C(C1CCN(S(=O)(=O)N2CCC3(CC2)OCCO3)CC1)N1CCN(Cc2ccccc2)CC1	64*	14	-3	-5	4	5
CCCCN(C)C1=Nc2cccc3cccc1c23	63*	-14	10	2	-8	x
Cc1cccc(Cn2c(SCC(C)O)nc3c2c(=O)[nH]c(=O)n3C)c1 (stereo not drawn)	x	-25	x	x	x	7

Screening results: PubChem, several laboratories
